Results published in ChEMBL document CHEMBL2176868, “7-Alkyl-3-benzylcoumarins: a versatile scaffold for the development of potent and selective cannabinoid receptor agonists and antagonists” (J Med Chem, 2012).
pEC50, pKi: −log10 of the molar value.

Key:
Cannabinoid receptor 1 [1] = molecular target: T1, Cannabinoid receptor 1 (Homo sapiens, UniProt P21554); test: biochemical; assay type: cell-based, CHO
Cannabinoid receptor 2 [2] = molecular target: T2, Cannabinoid receptor 2 (Homo sapiens, UniProt P34972); test: Displacement of [3H]CP55,940 from human CB2 receptor expressed in CHO cells at 10 uM after 2 hrs by liquid scintillation counter; assay type: cell-based
T2 sequence (P34972 whole entry): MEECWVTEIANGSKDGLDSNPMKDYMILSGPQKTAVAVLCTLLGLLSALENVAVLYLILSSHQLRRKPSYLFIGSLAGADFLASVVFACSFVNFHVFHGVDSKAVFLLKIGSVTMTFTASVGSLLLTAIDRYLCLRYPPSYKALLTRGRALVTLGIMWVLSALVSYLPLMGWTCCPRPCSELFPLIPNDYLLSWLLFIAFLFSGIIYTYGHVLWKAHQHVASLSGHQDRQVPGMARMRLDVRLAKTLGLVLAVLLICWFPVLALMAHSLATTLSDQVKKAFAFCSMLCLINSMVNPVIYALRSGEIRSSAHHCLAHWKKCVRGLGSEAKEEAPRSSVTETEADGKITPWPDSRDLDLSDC
In short: (§1)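 The screen used CHO cell membranes expressing the human receptor (50 μg protein), [3H]CP55,940 at 0.1 nM final and compound at 10 μM in 50 mM Tris, 3 mM MgCl2, 0.1% BSA, pH 7.4, with 2.5% DMSO final. Incubation was 2 h at room temperature. Nonspecific binding was taken with 10 μM unlabeled CP55,940. Filtration through PEI-soaked GF/C filters was followed by scintillation counting, and the value is % inhibition of binding.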

Cannabinoid receptor 1 [3] = molecular target: T1, Cannabinoid receptor 1; test: Displacement of [3H]CP55,940 from human CB1 receptor expressed in CHO cells at 10 uM after 2 hrs by liquid scintillation counter; assay type: cell-based
In short: as §1

Cannabinoid receptor 2 [4] = molecular target: T2, Cannabinoid receptor 2; test: Displacement of [3H]CP55,940 from human CB2 receptor expressed in CHO cells after 2 hrs by liquid scintillation counter; assay type: cell-based
Cannabinoid receptor 1 [5] = molecular target: T1, Cannabinoid receptor 1; conditions: CHO, at 1 µM
Cannabinoid receptor 2 [6] = molecular target: T2, Cannabinoid receptor 2; test: Agonist activity at human CB2 receptor expressed in CHO cells assessed as inhibition of forskolin-stimulated cAMP accumulation using [3H]-cAMP at 1 uM after 5 mins by liquid scintillation counter relative to CP55940; assay type: functional, cell-based
Cannabinoid receptor 1 [7] = molecular target: T1, Cannabinoid receptor 1; test: Agonist activity at human CB1 receptor expressed in CHO cells assessed as inhibition of forskolin-stimulated cAMP accumulation using [3H]-cAMP after 5 mins by liquid scintillation counter; assay type: functional, cell-based
In short: (§2)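 Intact CHO cells stably expressing the receptor (retrovirally transfected, kept in 0.2 mg/mL G418) were seeded 24 h ahead and preincubated 2 h at 37 °C in HBSS. Cells were lysed hot and cAMP was read by competition with [3H]cAMP for bovine adrenal binding protein, filtered and counted. EC50 came from full concentration-response curves, three independent experiments in duplicate.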

Cannabinoid receptor 2 [8] = molecular target: T2, Cannabinoid receptor 2; test: Agonist activity at human CB2 receptor expressed in CHO cells assessed as inhibition of forskolin-stimulated cAMP accumulation using [3H]-cAMP after 5 mins by liquid scintillation counter; assay type: functional, cell-based
In short: as §2

CHO = test: Selectivity ratio of Ki for human CB1 receptor to Ki for human CB2 receptor expressed in CHO cells; assay type: cell-based

T1 sequence (P21554 whole entry): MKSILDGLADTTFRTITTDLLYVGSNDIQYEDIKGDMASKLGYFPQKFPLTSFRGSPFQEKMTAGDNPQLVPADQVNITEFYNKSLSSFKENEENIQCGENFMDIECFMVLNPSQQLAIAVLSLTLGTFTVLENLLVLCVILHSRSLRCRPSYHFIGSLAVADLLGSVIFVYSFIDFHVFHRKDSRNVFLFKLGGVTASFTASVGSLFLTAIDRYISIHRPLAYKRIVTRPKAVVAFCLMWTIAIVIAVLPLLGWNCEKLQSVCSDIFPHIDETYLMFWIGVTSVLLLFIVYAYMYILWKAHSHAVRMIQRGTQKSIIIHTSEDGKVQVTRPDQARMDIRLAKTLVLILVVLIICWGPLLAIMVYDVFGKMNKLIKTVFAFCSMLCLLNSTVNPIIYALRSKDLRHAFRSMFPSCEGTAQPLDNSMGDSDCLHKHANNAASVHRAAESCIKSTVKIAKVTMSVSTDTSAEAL

Structure (SMILES)	pKi (Cannabinoid receptor 1 [1])	inhibition (Cannabinoid receptor 2 [2]) [%]	inhibition (Cannabinoid receptor 1 [3]) [%]	pKi (Cannabinoid receptor 2 [4])	inhibition (Cannabinoid receptor 1 [5]) [%]	inhibition (Cannabinoid receptor 2 [6]) [%]	pEC50 (Cannabinoid receptor 1 [7])	pEC50 (Cannabinoid receptor 2 [8])	Ratio Ki (CHO)
Cc1cc(O)c2cc(Cc3ccccc3C)c(=O)oc2c1	< 5.00	38	34	< 5.00	–	–	–	–	–
CCCCC1(c2cc(OC)c3cc(Cc4ccccc4OC)c(=O)oc3c2)CCCC1	6.22	–	–	5.94	110	3	–	–	–
Cc1ccc(Cc2cc3c(O)cc(C)cc3oc2=O)cc1	< 5.00	23	30	< 5.00	–	–	–	–	–
CCCCCc1cc(OC)c2cc(Cc3ccccc3OC)c(=O)oc2c1	7.49	–	–	7.31	93	106	7.25	7.85	–
COc1cccc(Cc2cc3c(OC)cc(Br)cc3oc2=O)c1	< 5.00	–	38	5.61	0	0	–	–	–
COc1cccc(Cc2cc3c(OC)cc(CBr)cc3oc2=O)c1	5.32	–	–	4.88	23	0	–	–	–
COc1cccc(Cc2cc3c(OC)cc(CO[Si](c4ccccc4)(c4ccccc4)C(C)(C)C)cc3oc2=O)c1	< 5.00	4	12	< 5.00	–	–	–	–	–
CCCCCc1cc(OC)c2cc(Cc3cccc(C)c3)c(=O)oc2c1	6.15	–	–	6.41	0	50	–	–	–
CCCCCc1cc(O)c2cc(Cc3ccccc3C)c(=O)oc2c1	5.79	–	–	5.45	9	12	–	–	–
CCCCCCCC(C)(C)c1cc(OC)c2cc(Cc3ccccc3OC)c(=O)oc2c1	5.00	47	51	5.00	–	–	–	–	–
COc1cccc(Cc2cc3c(OC)cccc3oc2=O)c1	4.68	27	–	< 5.00	0	–	–	–	–
CCCCCc1cc(O)c2cc(Cc3cccc(C)c3)c(=O)oc2c1	5.66	–	–	5.75	42	10	–	–	–
CCCCCCC(C)(C)c1cc(O)c2cc(Cc3ccccc3O)c(=O)oc2c1	6.61	–	–	6.68	0	76	–	7.27	–
Cc1ccc(C(C)C)c2cc(Cc3ccccc3O)c(=O)oc12	< 5.00	24	31	< 5.00	–	–	–	–	–
CCCCCCC(C)(C)c1cc(O)c2cc(Cc3ccccc3)c(=O)oc2c1	5.58	–	–	6.33	84	32	–	–	–
CCCCCc1cc(OC)c2cc(Cc3ccccc3Cl)c(=O)oc2c1	7.48	–	–	6.73	6	47	–	–	–

Structure (SMILES)	pKi (Cannabinoid receptor 1 [1])	inhibition (Cannabinoid receptor 2 [2]) [%]	inhibition (Cannabinoid receptor 1 [3]) [%]	pKi (Cannabinoid receptor 2 [4])	inhibition (Cannabinoid receptor 1 [5]) [%]	inhibition (Cannabinoid receptor 2 [6]) [%]	pEC50 (Cannabinoid receptor 1 [7])	pEC50 (Cannabinoid receptor 2 [8])	Ratio Ki (CHO)
CCCCCCCC(C)(C)c1cc(O)c2cc(Cc3ccccc3O)c(=O)oc2c1	5.93	–	–	6.53	0	52	–	–	–
CCCCCc1cc(O)c2cc(Cc3ccccc3Cl)c(=O)oc2c1	4.72	–	–	5.71	60	2	–	–	–
CCCCCc1cc(OC)c2cc(Cc3cccc(OC)c3)c(=O)oc2c1	7.35	–	–	6.84	58	93	6.37	7.04	–
CCCCC1(c2cc(O)c3cc(Cc4ccccc4O)c(=O)oc3c2)CCCCC1	5.31	–	–	7.31	0	76	–	6.75	100
CCCCC1(c2cc(OC)c3cc(Cc4ccccc4OC)c(=O)oc3c2)CCCCC1	≥ 5.00	45	42	≥ 5.00	–	–	–	–	–
CCCCCc1cc(OC)c2cc(Cc3ccccc3)c(=O)oc2c1	5.72	–	–	6.57	58	47	–	–	7
CCCCCc1cc(O)c2cc(Cc3ccccc3)c(=O)oc2c1	5.90	–	–	5.77	0	0	–	–	–
CCCCCc1cc(O)c2cc(Cc3cccc(Cl)c3)c(=O)oc2c1	5.19	–	–	5.66	70	0	–	–	–
CCCCCCC(C)(C)c1cc(OC)c2cc(Cc3ccccc3OC)c(=O)oc2c1	5.99	–	–	5.52	0	30	–	–	–
CCCCCCC(C)(C)c1cc(OC)c2cc(Cc3ccccc3)c(=O)oc2c1	5.84	–	–	5.39	27	0	–	–	–
CCCCCc1cc(O)c2cc(Cc3ccccc3O)c(=O)oc2c1	5.01	–	–	5.32	109	0	–	–	–
CCCCCc1cc(O)c2cc(Cc3cccc(O)c3)c(=O)oc2c1	4.79	–	–	5.29	0	0	–	–	–
CCCCC1(c2cc(O)c3cc(Cc4ccccc4O)c(=O)oc3c2)CCCC1	5.80	–	–	7.17	18	106	–	7.32	–
CCCCCc1cc(OC)c2cc(Cc3ccccc3C)c(=O)oc2c1	7.66	–	–	6.39	0	58	–	6.67	–
COc1cccc(Cc2cc3c(OC)cc(CO)cc3oc2=O)c1	< 5.00	16	8	< 5.00	–	–	–	–	–
CCCCCc1cc(OC)c2cc(Cc3cccc(Cl)c3)c(=O)oc2c1	6.20	–	–	6.46	0	40	–	–	–
